Measurements reported in ChEMBL document CHEMBL1151684, “Synthesis and antitumoral activity of novel 3-(2-substituted-1,3,4-oxadiazol-5-yl) and 3-(5-substituted-1,2,4-triazol-3-yl) beta-carboline derivatives” (2008).

What was measured:
Type in all cases: functional
[1] = Growth inhibition of human PCO3 cells after 48 hrs by sulforhodamine B assay; settings: PCO3, 48 h
Outline: (§1)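 Sulforhodamine B colorimetric assay following the NCI standard protocol, with doxorubicin as positive control. Each compound was tested at four concentrations in 10-fold dilutions (0.25 to 250). GI50, the concentration giving 50% growth reduction versus untreated control cells, was derived from dose–response curves.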

UACC-62 = assay: Growth inhibition of human UACC-62 cells after 48 hrs by sulforhodamine B assay; settings: UACC-62, 48 h; outline: as §1
786-0 = assay: Growth inhibition of human 786-0 cells after 48 hrs by sulforhodamine B assay; settings: 786-0, 48 h; for CC50: read-out: LC50 (the source's name); outline: as §1
MCF7 = assay: Growth inhibition of human MCF7 cells after 48 hrs by sulforhodamine B assay; settings: MCF7, 48 h; outline: as §1
OVCAR = assay: Growth inhibition of human OVCAR cells after 48 hrs by sulforhodamine B assay; outline: as §1
K562 = assay: Growth inhibition of human K-562 cells after 48 hrs by sulforhodamine B assay; settings: K562, 48 h; outline: as §1
[2] = Growth inhibition of human NCI-460 cells after 48 hrs by sulforhodamine B assay; settings: NCI-460, 48 h; outline: as §1
HT-29 = assay: Growth inhibition of human HT-29 cells after 48 hrs by sulforhodamine B assay; settings: HT-29, 48 h; outline: as §1

SMILES	GI50 [1] [µM]	TGI [1] [µM]	GI50 (UACC-62) [µM]	TGI (UACC-62) [µM]	GI50 (786-0) [µM]	TGI (786-0) [µM]	CC50 (786-0) [µM]	GI50 (MCF7) [µM]	TGI (MCF7) [µM]	GI50 (OVCAR) [µM]	TGI (OVCAR) [µM]	GI50 (K562) [µM]	TGI (K562) [µM]	GI50 [2] [µM]	LC50 (concentration for 50% net cell kill) [2] [µM]	TGI [2] [µM]	GI50 (HT-29) [µM]	TGI (HT-29) [µM]	LC50 (concentration killing 50% of cells) [1] [µM]	LC50 (concentration killing 50% of the cells, NCI protocol) (OVCAR) [µM]	also measured
CN(C)c1ccc(-c2nc(-c3n[nH]c(=S)n3N)cc3c2[nH]c2ccccc23)cc1	> 100	> 100	50.4	> 100	0.97	80	> 100	> 100	> 100	> 100	> 100	> 100	> 100	0.2	> 100	71.8	> 100	> 100	–	–	–
Oc1ccc(-c2nc(-c3n[nH]c(=S)[nH]3)cc3c2[nH]c2ccccc23)cc1	0.5	40.7	10.6	> 100	0.17	23.8	> 100	19.8	> 100	6.41	> 100	> 100	> 100	6.69	–	> 100	46.2	> 100	> 100	–	–
CN(C)c1ccc(-c2nc(-c3n[nH]c(=S)[nH]3)cc3c2[nH]c2ccccc23)cc1	1.37	6.68	1.74	> 100	0.04	1.24	37.3	8.63	37	1.09	7.28	11.1	> 100	0.06	> 100	8.96	8.63	51.5	> 100	47.9	LC50 (concentration killing 50% of cells) (MCF7): > 100 µM
Nn1c(-c2cc3c([nH]c4ccccc43)c(-c3ccc(O)cc3)n2)n[nH]c1=S	25.5	> 100	22.5	> 100	0.26	94.1	> 100	61.2	> 100	27.5	98.4	29.9	> 100	0.15	–	12.2	34	> 100	–	> 100	–
Nn1c(-c2cc3c([nH]c4ccccc43)c(-c3ccccc3Cl)n2)n[nH]c1=S	24.7	> 100	20.2	86.1	39.5	–	> 100	70.1	> 100	6.8	49.9	62.4	> 100	15.4	> 100	38	33	> 100	–	> 100	LC50 (concentration killing 50% of cells, NCI protocol) (UACC-62): > 100 µM
CSc1nnc(-c2cc3c([nH]c4ccccc43)c(-c3ccccc3Cl)n2)n1N	22.2	> 100	18.6	59	16.8	93.5	> 100	20.1	> 100	11.2	38.4	1.92	> 100	13.9	> 100	41.8	20.4	> 100	–	> 100	LC50 (concentration killing 50% of cells, NCI protocol) (UACC-62): > 100 µM
Nn1c(-c2cc3c([nH]c4ccccc43)c(-c3ccccc3)n2)n[nH]c1=S	10.9	30.6	24.3	> 100	10.9	49.4	> 100	15	32.5	12	25.3	9.93	> 100	1.59	> 100	54.7	15	86.9	> 100	52.5	LC50 (concentration killing 50% of cells) (MCF7): > 100 µM
CSc1nnc(-c2cc3c([nH]c4ccccc43)c(-c3ccccc3)n2)n1N	> 100	–	> 100	–	> 100	–	–	> 100	–	> 100	–	2.04	–	> 100	–	–	> 100	–	–	–	–
